Laboratory results: publication PMC4059252 (Journal of Medicinal Chemistry, 2014)

Assay: Metal cation competition
Format: physicochemical
Procedure, shortened: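 200 μM ligand (1 mL) was labelled with 30–50 μCi neutralised 89Zr for 1 h at room temperature, and complete labelling was confirmed by radio-TLC. 200 μL aliquots were mixed with 200 μL 1 mM metal salt (e.g. CoCl2) at pH 7.4 and incubated at 37 °C with agitation. Radio-TLC at 1 h, 1, 5, 7 d gave % intact complex. Mean and SD from two experiment sets.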

In the case of `CC(=O)N(O)CCCCCNC(=O)CCC(=O)N(O)CCCCCNC(=O)CCC(=O)N(O)CCCCCN` [DFO, desferrioxamine B], the “^89Zr^4+ released” value (after 7 days of incubation with FeCl3) is reported as over 50% and the “^89Zr^4+ released” value (in the presence of Ga^3+) is reported as about 9%.
